Test results: ChEMBL document CHEMBL2176925, “Novel ¹⁸F-labeled benzoxazole derivatives as potential positron emission tomography probes for imaging of cerebral β-amyloid plaques in Alzheimer's disease” (J Med Chem, 2012); call rule not given here

Experiments:
Brain [1] = experiment: Drug uptake in ddY mouse brain at 370 kBq/100 ul, iv at 2 mins by gamma-counting analysis; type: ADME, organism-based; settings: in vivo
Method in brief: (§1)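 Normal male ddY mice (5 weeks, 20−22 g, n = 5) received 370 kBq of tracer in 100 μL saline with 5% EtOH via tail vein. Mice were sacrificed at set times after injection, and organs were excised, weighed and γ-counted against diluted injectate aliquots. Values are %ID per gram, except stomach and intestine as %ID per organ, given as mean ± SD of 5 mice.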

Kidney [2] = experiment: Drug uptake in ddY mouse kidney at 370 kBq/100 ul, iv at 10 mins by gamma-counting analysis; type: ADME, organism-based; settings: in vivo; method in brief: as §1
Stomach = experiment: Drug uptake in ddY mouse stomach assessed per organ at 370 kBq/100 ul, iv at 30 mins by gamma-counting analysis; type: ADME, organism-based; settings: in vivo, 0.5 h
Method in brief: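 Male ddY mice (5 weeks, 20−22 g, n = 5) received tracer in saline with 5% EtOH, 370 kBq/100 μL, by tail vein. Killed at set times after dosing. Stomach removed, weighed and γ-counted against diluted aliquots of the injected dose. Reported as % injected dose per organ, mean ± SD of 5 mice.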

Liver [3] = experiment: Drug uptake in ddY mouse liver at 370 kBq/100 ul, iv at 10 mins by gamma-counting analysis; type: ADME, organism-based; settings: in vivo; method in brief: as §1
Blood [4] = experiment: Drug uptake in ddY mouse blood at 370 kBq/100 ul, iv at 2 mins by gamma-counting analysis; type: ADME, organism-based; settings: in vivo; method in brief: as §1
Kidney [5] = experiment: Drug uptake in ddY mouse kidney at 370 kBq/100 ul, iv at 2 mins by gamma-counting analysis; type: ADME, organism-based; settings: in vivo; method in brief: as §1
Liver [6] = experiment: Drug uptake in ddY mouse liver at 370 kBq/100 ul, iv at 60 mins by gamma-counting analysis; type: ADME, organism-based; settings: in vivo, 1 h; method in brief: as §1
Brain [7] = experiment: Drug uptake in wild type C57BL6 mouse brain at 370 kBq/100 ul after 1 hr by thioflavinS-staining method; type: ADME, tissue-based
Method in brief: (§2)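 Paraffin sections of brain were used: C57BL6 mice (wild-type, 12 months), human AD (person) and normal human. Sections were deparaffinized through xylene and graded ethanol, then equilibrated 30 min in PBS (0.2 M, pH 7.4). Incubated 1 h at room temperature with tracer, 370 kBq/100 μL, washed 1 min in 50% ethanol and rinsed with water. Imaging plate exposed overnight. Plaques confirmed by thioflavin-S or anti-Aβ1-42 monoclonal immunostaining.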

Brain [8] = experiment: Drug uptake in wild type C57BL6 mouse brain at 370 kBq/100 ul after 1 hr by autoradiographic analysis; type: ADME, tissue-based; settings: in vitro; method in brief: as §2
Intestine = experiment: Drug uptake in ddY mouse intestine at 370 kBq/100 ul, iv at 10 mins by gamma-counting analysis; type: ADME, organism-based; settings: in vivo; method in brief: as §1
Brain [9] = experiment: Drug uptake in ddY mouse brain at 370 kBq/100 ul, iv at 60 mins by gamma-counting analysis; type: ADME, organism-based; settings: in vivo, 1 h; method in brief: as §1
Blood [10] = experiment: Drug uptake in ddY mouse blood at 370 kBq/100 ul, iv at 10 mins by gamma-counting analysis; type: ADME, organism-based; settings: in vivo; method in brief: as §1
Bone [11] = experiment: Drug uptake in ddY mouse bone at 370 kBq/100 ul, iv at 60 mins by gamma-counting analysis; type: ADME, organism-based, Bone element; settings: in vivo, 1 h; method in brief: as §1
Lung = experiment: Drug uptake in ddY mouse lung at 370 kBq/100 ul, iv at 60 mins by gamma-counting analysis; type: ADME, organism-based; settings: in vivo, 1 h; method in brief: as §1
Heart = experiment: Drug uptake in ddY mouse heart at 370 kBq/100 ul, iv at 10 mins by gamma-counting analysis; type: ADME, organism-based; settings: in vivo; method in brief: as §1
Bone [12] = experiment: Drug uptake in ddY mouse bone at 370 kBq/100 ul, iv at 2 mins by gamma-counting analysis; type: ADME, organism-based, Bone element; settings: in vivo; method in brief: as §1
Hippocampus = experiment: Drug uptake in transgenic C57BL6 mouse hippocampus expressing APP Swedish mutant at 40.7 MBq, iv at 60 mins by microPET imaging; type: ADME, organism-based; settings: in vivo, 1 h
Brain [13] = experiment: Ratio of drug uptake in brain at 2 mins to drug uptake in 20 mins in transgenic C57BL6 mouse expressing APP Swedish mutant; type: ADME, tissue-based; settings: in vivo
Brain [14] = experiment: Ratio of drug uptake in brain at 2 mins to drug uptake in 20 mins in wild type C57BL6 mouse; type: ADME, tissue-based; settings: in vivo
Cortex = experiment: Drug uptake in transgenic C57BL6 mouse cortex expressing APP Swedish mutant at 40.7 MBq, iv at 60 mins by microPET imaging; type: ADME, organism-based; settings: in vivo, 1 h
Brain [15] = experiment: Drug uptake in transgenic C57BL6 mouse brain expressing APP Swedish mutant at 40.7 MBq, iv at 2 mins by microPET imaging; type: ADME, organism-based; settings: in vivo
Brain [16] = experiment: Drug uptake in wild type C57BL6 mouse brain at 40.7 MBq, iv up to 60 mins by microPET imaging; type: ADME, organism-based; settings: in vivo, 1 h
Brain [17] = experiment: Drug uptake in wild type C57BL6 mouse brain at 40.7 MBq, iv at 2 mins by microPET imaging; type: ADME, organism-based; settings: in vivo

Drug uptake (Brain [1])	Drug uptake (Kidney [2])	Drug uptake (Stomach)	Drug uptake (Liver [3])	Drug uptake (Blood [4])	Drug uptake (Kidney [5])	Drug uptake (Liver [6])	Drug uptake (Brain [7])	Drug uptake (Brain [8])	Drug uptake (Intestine)	Drug uptake (Brain [9])	Drug uptake (Blood [10])	Drug uptake (Bone [11])	Drug uptake (Lung)	Drug uptake (Heart)	Drug uptake (Bone [12])	SMILES	further results
5.29 % ID/g	5.18 % ID/g	1.51 %ID	11.36 % ID/g	3.24 % ID/g	8.71 % ID/g	6.92 % ID/g	Not Active	Not Active	15.7 % ID/g	2.12 % ID/g	2.26 % ID/g	3.45 % ID/g	3.22 % ID/g	3.52 % ID/g	1.18 % ID/g	CN(C)c1ccc(-c2nc3cc(OCCOCCOCC[18F])ccc3o2)cc1	–
8.12 % ID/g	8.45 % ID/g	1.85 %ID	23.15 % ID/g	4.76 % ID/g	12.88 % ID/g	13.06 % ID/g	Not Active	Not Active	25 % ID/g	3.04 % ID/g	3.46 % ID/g	5.78 % ID/g	5.22 % ID/g	4.78 % ID/g	3.17 % ID/g	CNc1ccc(-c2nc3cc(OCCOCCOCC[18F])ccc3o2)cc1	Drug uptake (Hippocampus): Active; Ratio (Brain [13]): 1.21; Ratio (Brain [14]): 1.77; Drug uptake (Cortex): Active; Drug uptake (Brain [15]): Active; Drug uptake (Brain [16]): Not Active; Drug uptake (Brain [17]): Active
